The values below come from ChEMBL document CHEMBL2406970, “Synthesis and bioevaluation of a series of α-pyrone derivatives as potent activators of Nrf2/ARE pathway (part I)” (Eur J Med Chem, 2013).

Assay [1] has as its system HCT-116. As to the kind of experiment: Cytotoxicity against human HCT116 cells by MTT assay. It is filed as functional, cell-based. A digest of the protocol:
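HCT116 cells were cultured in McCoy's 5A with 10% FBS and exposed to a range of compound concentrations. MTT was added for 4 h, the solution removed and DMSO added. OD was read at 570 nm, and inhibition calculated as [1 − (OD_test − OD_blank)/(OD_control − OD_blank)] × 100%.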
Background: Tetrazolium dyes change colour on reduction, which living cells bring about.

In assay [2] the target is T1, Keap1/Nrf2 (Homo sapiens) (UniProt Q16236+Q14145). Nature of the assay: Induction of Nrf2/Keap1 in human HCT116 cells assessed as induction of ARE activity at 20 uM after 12 hrs by luciferase reporter gene assay relative to control. The format is cell-based. The settings on record: HCT-116. (A reporter such as luciferase makes a cellular process visible.)
T1 sequence (Q14145 whole entry, looked up, one chain of several): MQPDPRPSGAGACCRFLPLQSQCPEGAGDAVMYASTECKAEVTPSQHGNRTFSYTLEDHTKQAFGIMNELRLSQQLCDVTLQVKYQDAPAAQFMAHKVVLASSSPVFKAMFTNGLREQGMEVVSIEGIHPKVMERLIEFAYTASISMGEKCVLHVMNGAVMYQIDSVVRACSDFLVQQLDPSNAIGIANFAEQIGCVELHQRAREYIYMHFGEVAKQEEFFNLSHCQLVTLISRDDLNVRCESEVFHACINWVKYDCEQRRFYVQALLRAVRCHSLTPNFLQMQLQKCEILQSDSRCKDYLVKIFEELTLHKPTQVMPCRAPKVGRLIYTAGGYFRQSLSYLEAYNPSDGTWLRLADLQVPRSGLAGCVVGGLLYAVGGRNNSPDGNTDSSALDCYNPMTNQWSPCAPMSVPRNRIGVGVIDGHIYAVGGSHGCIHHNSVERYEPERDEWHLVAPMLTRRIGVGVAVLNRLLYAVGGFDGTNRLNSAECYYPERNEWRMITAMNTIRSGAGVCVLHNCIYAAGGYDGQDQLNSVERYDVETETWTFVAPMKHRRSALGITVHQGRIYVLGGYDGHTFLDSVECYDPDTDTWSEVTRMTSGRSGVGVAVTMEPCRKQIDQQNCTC
Assay [3] concerns the target T1, Keap1/Nrf2 (Homo sapiens). Nature of the assay: Induction of Nrf2/Keap1 in human HepG2-ARE-C8 cells assessed as induction of ARE activity at 50 uM after 12 hrs by luciferase reporter gene assay relative to control.
For assay [4], the target named is T2, Nuclear factor erythroid 2-related factor 2 (Homo sapiens) (UniProt Q16236).
T2 sequence (whole entry): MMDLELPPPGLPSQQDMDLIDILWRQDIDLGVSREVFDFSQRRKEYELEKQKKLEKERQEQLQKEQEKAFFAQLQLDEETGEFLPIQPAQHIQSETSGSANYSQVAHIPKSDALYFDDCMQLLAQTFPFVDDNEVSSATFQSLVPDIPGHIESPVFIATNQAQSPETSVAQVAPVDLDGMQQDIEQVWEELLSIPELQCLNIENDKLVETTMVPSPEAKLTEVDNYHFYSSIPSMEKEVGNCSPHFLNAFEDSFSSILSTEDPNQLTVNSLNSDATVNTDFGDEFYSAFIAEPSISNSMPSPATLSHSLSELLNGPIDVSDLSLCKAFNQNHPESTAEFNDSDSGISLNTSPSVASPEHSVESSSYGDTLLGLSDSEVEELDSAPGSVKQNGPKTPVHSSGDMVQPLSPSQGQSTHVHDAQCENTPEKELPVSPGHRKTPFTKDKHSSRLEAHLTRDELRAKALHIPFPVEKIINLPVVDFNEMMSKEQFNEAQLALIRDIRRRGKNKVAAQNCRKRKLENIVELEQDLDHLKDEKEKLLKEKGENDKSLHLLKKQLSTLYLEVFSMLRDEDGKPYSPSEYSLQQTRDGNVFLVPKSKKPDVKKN
Nature of the assay: Activation of NRF2 in human HCT116 cells assessed as expression of ERK1/2 at 20 uM up to 24 hrs by Western blot analysis. It is filed as cell-based. The note with it: HCT-116. On the technique in general: In western blotting, separated proteins are transferred to a membrane and probed.

Assay [5] deals with T2, Nuclear factor erythroid 2-related factor 2 (Homo sapiens). Nature of the assay: Activation of NRF2 in human HCT116 cells assessed as ERK1/2 phosphorylation at 20 uM after 30 mins to 1 hr by Western blot analysis. The settings on record: HCT-116. It is filed as cell-based.
For assay [6] the target is unchanged. As to the kind of experiment: Activation of NRF2 in human HCT116 cells assessed as ERK1/2 phosphorylation at 20 uM after 30 mins to 1 hr by Western blot analysis in presence of MEK1/2 inhibitor PD98059. The format is cell-based. The settings on record: HCT-116.
In assay [7] the test system is HCT-116. Nature of the assay: Induction of NQO-1 expression in human HCT116 cells at 20 uM up to 24 hrs by Western blot analysis in presence of MEK1/2 inhibitor PD98059. The format is functional, cell-based.
Assay [8] has as its system HCT-116. As to the kind of experiment: Induction of nuclear translocation of Nrf2 in human HCT116 cells at 20 uM after 24 hrs by Western blot analysis. It is filed as functional, cell-based.
For assay [9], the system named is HCT-116. As to the kind of experiment: Induction of nuclear translocation of Nrf2 in human HCT116 cells at 20 uM after 1 hr by Western blot analysis. The format is functional, cell-based.
The test system of assay [10] is HCT-116. Nature of the assay: Induction of HO-1 expression in human HCT116 cells at 20 uM after 8 hrs by Western blot analysis. It is filed as functional, cell-based.
Assay [11] deals with HCT-116. As to the kind of experiment: Induction of Nrf2 expression in human HCT116 cells at 20 uM up to 24 hrs by Western blot analysis in presence of MEK1/2 inhibitor PD98059. It is filed as functional, cell-based.
Assay [12] has as its system HCT-116. Nature of the assay: Induction of HO-1 expression in human HCT116 cells at 20 uM up to 24 hrs by Western blot analysis in presence of MEK1/2 inhibitor PD98059. The format is functional, cell-based.
In assay [13] the test system is HCT-116. As to the kind of experiment: Induction of Nrf2 expression in human HCT116 cells at 20 uM after 2 hrs by Western blot analysis. It is filed as functional, cell-based.
The subject of assay [14] is HCT-116. As to the kind of experiment: Induction of NQO-1 expression in human HCT116 cells at 20 uM after 24 hrs by Western blot analysis. The format is functional, cell-based.
The test system of assay [15] is HCT-116. As to the kind of experiment: Induction of nuclear translocation of Nrf2 in human HCT116 cells at 20 uM after 1 to 2 hrs by immunofluorescence staining in presence of MEK1/2 inhibitor PD98059.
Assay [16] deals with T1, Keap1/Nrf2 (Homo sapiens). As to the kind of experiment: Induction of Nrf2/Keap1 in human HCT116 cells assessed as induction of ARE activity after 12 hrs by luciferase reporter gene assay. It is filed as cell-based. The note with it: HCT-116.
Assay [17] has as its target T1, Keap1/Nrf2 (Homo sapiens). Nature of the assay: Induction of Nrf2/Keap1 in human HCT116 cells assessed as induction of ARE activity at 20 uM after 12 hrs by luciferase reporter gene assay in presence of MEK1/2 inhibitor PD98059. The format is cell-based. The note with it: HCT-116.
For assay [18], the target named is T1, Keap1/Nrf2 (Homo sapiens). As to the kind of experiment: Induction of Nrf2/Keap1 in human HCT116 cells assessed as induction of ARE activity at 80 uM after 12 hrs by luciferase reporter gene assay relative to control. The format is cell-based. The note with it: HCT-116.

Molecules are shown by their SMILES. Active and inactive are the calls of the source. The calls are words filed in the database; no cut-off is given here.

In the case of `Cc1cc(O)c(C(=O)/C=C/c2ccc([N+](=O)[O-])cc2)c(=O)o1`, the IC50 (as a rule, the concentration that gives 50% inhibition) with HCT-116 [1] came out at 65 µM. The fold change (FC) in assay [2] worked out at 4.77; in [3], 2.48.
Regarding `Cc1cc(O)c(C(=O)/C=C/c2cccs2)c(=O)o1`, the IC50 with HCT-116 [1] was above 100 µM. Besides, the figures for the fold change (FC) in assay [2] and in assay [3] were 4.53 and 5.96, respectively.
In turn, `Cc1cc(O)c(C(=O)/C=C/c2ccc(C#N)cc2)c(=O)o1` returned an IC50 in the assay on HCT-116 [1] of 66 µM. The fold change (FC) in [2] turned out to be 3.68; in assay [3] it was 2.07.
In the case of `Cc1cc(O)c(C(=O)/C=C/c2cccc(Cl)c2)c(=O)o1`, in the assay with HCT-116 [1], it took 66.3 µM to reach half-maximal inhibition (IC50). Besides, the fold change (FC) in assay [2] came to 6.46; in assay [3], 4.51.
`Cc1cc(O)c(C(=O)/C=C/c2ccccc2Cl)c(=O)o1` had an IC50 in the assay with HCT-116 [1] above 100 µM. Further, the fold change (FC) in assay [2] came out at 5.08; in [3] it was 0.95.
Turning to `Cc1cc(O)c(C(=O)/C=C/c2ccc(Cl)c(Cl)c2)c(=O)o1`, the IC50 in the assay with HCT-116 [1] is above 100 µM. In addition, the fold change (FC) in assay [2] amounted to 8; in [3], 1.2.
In the assay on HCT-116 [1], `COc1ccc(/C=C/C(=O)c2c(O)cc(C)oc2=O)cc1` showed an IC50 above 100 µM. Also, the fold change (FC) in [2] worked out at 6.48; in assay [3], 7.37.
Molecule `Cc1cc(O)c(C(=O)/C=C/c2ccccc2[N+](=O)[O-])c(=O)o1` showed an IC50 with HCT-116 [1] above 100 µM. For the same molecule, the fold change (FC) in assay [2] stood at 2.74; in assay [3], 0.65.
`Cc1cc(O)c(C(=O)/C=C/c2ccc(N(C)C)cc2)c(=O)o1`: in the assay on HCT-116 [1], the IC50 was above 100 µM. The fold change (FC) was 4.55 in [2] and 8.09 in assay [3].
Molecule `Cc1cc(O)c(C(=O)/C=C/c2ccc[nH]2)c(=O)o1` showed a half-maximal inhibitory concentration (IC50) in the assay on HCT-116 [1] above 100 µM. Also, the fold change (FC) in assay [2] stood at 1.66; in assay [3], 3.58.
`COc1ccc(/C=C/C(=O)c2c(O)cc(C)oc2=O)c(OC)c1` showed an IC50 with HCT-116 [1] above 100 µM. Besides, the fold change (FC) in assay [2] stood at 8.21; in assay [3], 6.81.
For the molecule `Cc1cc(O)c(C(=O)/C=C/c2ccc(F)cc2)c(=O)o1`, in the assay with HCT-116 [1], the IC50 was above 100 µM. For the same molecule, the values for the fold change (FC) in assay [2] and in [3] were 6.33 and 5.79, respectively.
Take `Cc1cc(O)c(C(=O)/C=C/c2ccc(Cl)cc2Cl)c(=O)o1`: in the assay with HCT-116 [1], the IC50 is 88.7 µM. The results for the fold change (FC) in assay [2] and in assay [3] were 5.49 and 3.27, respectively.
`Cc1cc(O)c(C(=O)/C=C/c2ccccc2F)c(=O)o1`: the result (in assay [4]; in assay [6]; with HCT-116 [7]; in the assay on HCT-116 [8]; in the assay on HCT-116 [11]; in the assay on HCT-116 [12]) was inactive. Moreover, the outcome (with HCT-116 [15]; in assay [17]) was inactive. Also, the outcome (in assay [5]; in the assay on HCT-116 [9]; with HCT-116 [10]; with HCT-116 [13]; in the assay on HCT-116 [14]) was Active. The 50% inhibitory concentration (IC50) in the assay with HCT-116 [1] was above 100 µM. Besides, the fold change (FC) was 7.08 in [2] and 3.04 in [3]. Moreover, in [16], the Activity entry was “Dose-dependent effect”.
Take `CC(C)(C)c1cc(O)ccc1O` [E319]: in assay [18], the fold change (FC) is 5.08. In the assay on HCT-116 [1], this molecule had an IC50 above 100 µM.
Molecule `COc1ccccc1/C=C/C(=O)c1c(O)cc(C)oc1=O` displayed an IC50 in the assay on HCT-116 [1] above 100 µM. Moreover, the fold change (FC) in assay [2] stood at 5.86; in assay [3], 2.08.
The molecule `Cc1cc(O)c(C(=O)/C=C/c2ccc3ccccc3c2)c(=O)o1` registered a 50% inhibitory concentration (IC50) in the assay with HCT-116 [1] above 100 µM. Also, the results for the fold change (FC) in [2] and in assay [3] were 1.37 and 2.17, respectively.
For `Cc1cc(O)c(C(=O)/C=C/c2cccc(F)c2)c(=O)o1`, the half-inhibitory concentration (IC50) with HCT-116 [1] turned out to be 81.2 µM. Further, the fold change (FC) in assay [2] was determined as 7.04; in assay [3] it was 3.46.
On to `Cc1cc(O)c(C(=O)/C=C/c2ccco2)c(=O)o1`, for which, in the assay on HCT-116 [1], the IC50 was above 100 µM. For the same molecule, the values for the fold change (FC) in [2] and in [3] were 3.8 and 5.48, respectively.
On to `Cc1cc(O)c(C(=O)/C=C/c2ccc(F)c(F)c2)c(=O)o1`, for which the IC50 in the assay on HCT-116 [1] came to 74.9 µM. Also, the fold change (FC) in [2] amounted to 9.65; in assay [3], 3.68.
In the same order, the values of `CCOc1ccc(/C=C/C(=O)c2c(O)cc(C)oc2=O)cc1` are above 100 µM, 4.66 and 5.5.
The molecule `Cc1cc(O)c(C(=O)/C=C/c2ccc(-c3ccccc3)cc2)c(=O)o1` came in with a 50% inhibitory concentration (IC50) in the assay with HCT-116 [1] above 100 µM. In addition, the fold change (FC) in assay [2] was 5.67; in assay [3], 3.6.
In the assay with HCT-116 [1], `Cc1cc(O)c(C(=O)/C=C/c2ccc(Cl)cc2)c(=O)o1` had an IC50 of 87.4 µM. Moreover, the fold change (FC) in assay [2] is 6.97; in assay [3], 6.28.
With `Cc1cc(O)c(C(=O)/C=C/c2ccc(F)cc2F)c(=O)o1`, inhibition in the assay on HCT-116 [1] was half-maximal at 80.3 µM (IC50). The figures for the fold change (FC) in assay [2] and in assay [3] were 6.93 and 6.98, respectively.
For `COc1cc(/C=C/C(=O)c2c(O)cc(C)oc2=O)cc(OC)c1OC`, the half-maximal inhibitory concentration (IC50) with HCT-116 [1] is above 100 µM. Also, the values for the fold change (FC) in assay [2] and in [3] were 8.58 and 5.25, respectively.
In the same order, the values of `Cc1cc(O)c(C(=O)/C=C/c2ccccc2C(F)(F)F)c(=O)o1` are above 100 µM, 4.27 and 2.55.
On to `Cc1cc(O)c(C(=O)/C=C/c2ccccc2)c(=O)o1`, for which the IC50 in the assay with HCT-116 [1] was above 100 µM. For the same molecule, the fold change (FC) in assay [2] came out at 4.21; in [3] it was 6.84.
